PMI activator: increases human mannose-6-phosphate isomerase activity | P34949 | purified human PMI, coupled resazurin fluorescence, 20 min; stronger effect = higher value; 1 = vehicle control, 0 substrate-free wells | activation factor at 20 µM | 0.005% of 190,000 active;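 active = activation factor of 2 or more at 20 µM, relative to plate controls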
Target sequence (P34949 whole entry, looked up): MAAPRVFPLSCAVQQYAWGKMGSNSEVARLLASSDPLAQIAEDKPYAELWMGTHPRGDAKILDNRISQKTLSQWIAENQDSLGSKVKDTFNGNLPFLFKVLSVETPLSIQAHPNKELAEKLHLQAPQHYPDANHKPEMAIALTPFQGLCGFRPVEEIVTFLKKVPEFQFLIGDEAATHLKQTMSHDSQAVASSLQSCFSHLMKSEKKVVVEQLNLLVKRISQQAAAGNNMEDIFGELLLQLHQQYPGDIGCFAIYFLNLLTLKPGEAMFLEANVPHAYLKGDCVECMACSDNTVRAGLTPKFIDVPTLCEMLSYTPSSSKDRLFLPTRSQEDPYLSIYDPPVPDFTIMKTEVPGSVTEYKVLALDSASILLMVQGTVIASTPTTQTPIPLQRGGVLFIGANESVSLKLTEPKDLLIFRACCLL
Rad51 HR inh: Rad51 (human) homologous recombination inhibition; hRad51 DNA strand exchange, fluorescence dequenching; inhibition, % at 10 µM; 0.085% of 200,000 active;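 active = inhibition above 40% at the single screening dose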;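 also: 0% = DMSO control wells and 100% = blanks with heterologous ssDNA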
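material = hRad51 filaments on single-stranded DNA | reagent = Donor/quencher-labelled 47-bp dsDNA substrate | compound = 10 µM final, single point | schedule = strand-exchange reaction 15 min at room temperature | measured by = fluorescein emission 520 nm, excitation 485 nm | read-out basis = % inhibition versus plate control and blank means | benchmarks = plate controls and plate blanks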
L major viab: reduces viability of Leishmania major promastigotes. inhibition, % at 10 µM. 9% of 200,000 active. AID 1063. resazurin fluorescence viability; in the data active = inhibition above about 50%;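 also: promastigotes grown with compound for 44 hours at 28 °C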
Calpain2 inh: inhibitors of pig calpain II; 0.37% of 220,000 active; inhibition, % at 16 µM; purified calpain II, fluorogenic peptide substrate, 30 min; AID 1236;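 active = inhibition above about 50%, limit read from the data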
WT yeast gro inh: growth inhibition of WT yeast, mitochondrial fusion screen; mitochondrial fusion phenotypic screen, WT strain; inhibition, % at 10 µM; 2.1% of 190,000 active; AID 1362; in the data active = inhibition above about 58%; tested in S. cerevisiae
PMI act satM6P: PMI (human) activation, high substrate; coupled PMI enzyme assay, resazurin fluorescence, 20 min; stronger effect = higher value; 1 = untreated enzyme, 0 = substrate-free blank; activation factor at 20 µM; 0.34% of 190,000 active;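 active = activation factor of 2 or more at 20 µM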
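Material: human phosphomannose isomerase with PGI, G6PDH, diaphorase coupling enzymes. Quantity: 15 ng/mL PMI. Medium: HEPES pH 7.4 buffer with MgCl2 and Tween-20. Reagent: Near-saturating mannose-6-phosphate, 1.0 mM. Compound: 20 µM single dose. Times: enzyme reaction with compound 20 min at room temperature. Detection: resorufin fluorescence at Ex 544/Em 590 nm.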
* = called active by the depositor. An excerpt weighted towards active compounds, which were near 9.8% of everything screened.

N/C(=N\OC(=O)CCn1cccc(C(F)(F)F)c1=O)c1ccc(Cl)cc1 was read as Rad51 HR inh -3 and Calpain2 inh -6.
Screening COc1ccc(OC)c(N=c2oc3cc(O)ccc3cc2C(N)=O)c1 returned PMI activator 1, Rad51 HR inh -1, L major viab 9, Calpain2 inh -101, WT yeast gro inh 30 and PMI act satM6P 0.9.
CN(/N=C/c1ccc(O)cc1O)c1ncc(C(F)(F)F)cc1Cl was read as Calpain2 inh -17.
`OCCCCCN=c1cc(-c2ccccc2)oc2ccc(Cl)cc12` gave PMI activator 0.9, Rad51 HR inh 1, L major viab 95*, Calpain2 inh 18, WT yeast gro inh 3 and PMI act satM6P 1.
For Cc1cc(C)c2nc(C(F)(F)F)c(C#N)c(N)c2c1 the results were PMI activator 0.9, Rad51 HR inh 4, L major viab 0, Calpain2 inh -24, WT yeast gro inh -8 and PMI act satM6P 1.
Screening COC(=O)c1[nH]c2ccccc2c1NC(=O)c1c(F)cccc1F returned Rad51 HR inh 6 and Calpain2 inh 3.
`CCN(CC)S(=O)(=O)c1cc(NC(=O)C(C)N2CCN(c3ccccn3)CC2)ccc1C` (stereo not drawn) gave PMI activator 0.9, Rad51 HR inh 6, L major viab 11, Calpain2 inh -9, WT yeast gro inh -19 and PMI act satM6P 0.8.
For O=C(c1cc([N+](=O)[O-])ccc1Cl)N1c2ccccc2Sc2ccccc21 the results were PMI activator 0.9, Rad51 HR inh 8, L major viab 35, Calpain2 inh 14, WT yeast gro inh 1 and PMI act satM6P 0.9.
Screening O=C1CSC(c2cccc([N+](=O)[O-])c2)N1CCN1CCCCC1 (stereo not drawn) returned PMI activator 1.1, Rad51 HR inh -2, L major viab 85*, Calpain2 inh -11, WT yeast gro inh -3 and PMI act satM6P 1.
For O=C(CCCn1cnc([N+](=O)[O-])n1)Nc1ccc(F)c(Cl)c1 the results were PMI activator 1.1, Rad51 HR inh -8, L major viab 83*, Calpain2 inh -15, WT yeast gro inh -4 and PMI act satM6P 1.
For O=C(NCc1ccc2c(c1)OCO2)C1CCCN1S(=O)(=O)c1ccc(Cl)cc1 (stereo not drawn) the results were PMI activator 0.9, Rad51 HR inh 3, L major viab -2, Calpain2 inh 5, WT yeast gro inh -18 and PMI act satM6P 0.9.
CCOC(=O)c1c(C)[nH]c(C2=NNC(=Nc3ccc(OCC)cc3)SC2)c1C was read as PMI activator 1.1, Rad51 HR inh -11, L major viab -3, Calpain2 inh -20, WT yeast gro inh 35 and PMI act satM6P 1.
`CCOC(=O)c1sc(=S)n(C)c1NC(=O)c1ccccc1Cl` gave PMI activator 0.8, Rad51 HR inh 3, L major viab -4, Calpain2 inh 34, WT yeast gro inh 26 and PMI act satM6P 1.
For COc1ccc(C(=O)COC(=O)CNC(=O)c2ccc(OC)cc2)cc1 the results were PMI activator 1.1, Rad51 HR inh 5, L major viab 0, Calpain2 inh 9, WT yeast gro inh -1 and PMI act satM6P 1.
`CCOc1ccc(N(CC(=O)N/N=C/c2cccnc2)S(C)(=O)=O)cc1` gave PMI activator 1, Rad51 HR inh 9, L major viab 6, Calpain2 inh -3, WT yeast gro inh 3 and PMI act satM6P 1.
Screening CCOC(=O)C1(C)/C(=N/Nc2cccc(Cl)c2)C(=O)C(=O)N1c1ccccc1 (stereo not drawn) returned PMI activator 1.4, Rad51 HR inh -6, L major viab -2, Calpain2 inh 0, WT yeast gro inh -5 and PMI act satM6P 2.3*.
Screening O=C(NCC1CCN(S(=O)(=O)c2ccccc2)CC1)Nc1ccccc1 returned Calpain2 inh 26.
For O=C(N=C1N=C2C=CC(Br)=CN2Cc2ccccc21)c1ccc([N+](=O)[O-])cc1[N+](=O)[O-] the results were Rad51 HR inh -2 and Calpain2 inh -17.
For CCOC(=O)c1c(NC(=O)CSc2nnc(-c3cccnc3)n2Cc2ccco2)sc(C)c1C the results were PMI activator 0.9, L major viab 53*, Calpain2 inh -149, WT yeast gro inh 0 and PMI act satM6P 0.8.
For O=C/C(=C\Nc1ccc(C(=O)N2CCOCC2)cc1)c1nc2ccccc2o1 the results were PMI activator 1.3, Rad51 HR inh -7, L major viab -11, Calpain2 inh 21, WT yeast gro inh -6 and PMI act satM6P 1.
For c1ccc(N(c2ccccc2)c2nc(-n3ccnc3)nc(-n3ccnc3)n2)cc1 the results were PMI activator 1, Rad51 HR inh 1, L major viab 28, Calpain2 inh -34, WT yeast gro inh 98* and PMI act satM6P 1.
`COc1cc(OC)c2nc(C)c3c(c2c1)N(c1ccc(O)cc1)CC3` gave PMI activator 0.8, L major viab 99*, Calpain2 inh -8, WT yeast gro inh -4 and PMI act satM6P 0.6.
For CCOC(=O)C(NC(=O)c1ccccc1Cl)(Nc1ccc(C)c(C)c1)C(F)(F)F (stereo not drawn) the results were PMI activator 0.9, Rad51 HR inh -5, L major viab -2, Calpain2 inh 8, WT yeast gro inh 28 and PMI act satM6P 0.8.
`COC(=O)c1cc(OC)c(OC)cc1NCC(=O)Nc1cccc(C(F)(F)F)c1` gave PMI activator 0.8, Rad51 HR inh 19, L major viab 74*, Calpain2 inh -27, WT yeast gro inh 24 and PMI act satM6P 0.6.
`Cc1cc(C(=O)Nc2ccc(S(=O)(=O)N3CCCC3)cc2)cs1` gave PMI activator 0.9, Rad51 HR inh -7, L major viab 73*, Calpain2 inh 6, WT yeast gro inh -8 and PMI act satM6P 1.
CC(=O)c1cc(-c2ccccc2)n(CCC(=O)NC2CCCCC2)c1C was read as PMI activator 1.1, Rad51 HR inh 2, L major viab 83*, Calpain2 inh 2, WT yeast gro inh -4 and PMI act satM6P 1.1.
Cc1nn(-c2ccccc2)c(C)c1C(=O)NNC(=O)C(F)(F)F was read as Rad51 HR inh 19 and Calpain2 inh 3.
Screening O=C(Nc1ccc(S(=O)(=O)N2CCCCC2)cc1)C1CCCN(C(=O)c2ccc(Cl)cc2)C1 (stereo not drawn) returned PMI activator 0.9, Rad51 HR inh 1, L major viab 56*, Calpain2 inh -27, WT yeast gro inh 16 and PMI act satM6P 1.
`Cc1cccc(NC(=O)CCCn2c(=S)[nH]c3ccccc3c2=O)c1` gave PMI activator 1.1, Rad51 HR inh 8, L major viab -2, Calpain2 inh 6, WT yeast gro inh 8 and PMI act satM6P 1.1.
Screening Nc1nc(SCC(=O)NCc2ccccc2)[nH]c(=O)c1NC(=O)c1ccccc1F returned PMI activator 0.8, Rad51 HR inh 8, L major viab -10, Calpain2 inh -9, WT yeast gro inh -12 and PMI act satM6P 0.9.
For COC(=O)c1ccc(NC(CC(C)C)C(=O)OC)c([N+](=O)[O-])c1 (stereo not drawn) the results were PMI activator 1, Rad51 HR inh -4, L major viab 52*, Calpain2 inh -1, WT yeast gro inh 24 and PMI act satM6P 1.1.
